Assay results as given in ChEMBL document CHEMBL4014335, “Activation of Phenyl 4-(2-Oxo-3-alkylimidazolidin-1-yl)benzenesulfonates Prodrugs by CYP1A1 as New Antimitotics Targeting Breast Cancer Cells” (J Med Chem, 2017).
pIC50: −log10 of the molar value.

How the values were obtained:
HT-29 = assay: Antiproliferative activity against human HT-29 cells after 48 hrs by SRB assay; type: functional, cell-based; conditions: HT-29, 48 h
Summary of the method: (§1)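 SRB assay run as in the NCI screen with slight modifications. Seeding: HT-29 5.0 x 10^3, M21 3.5 x 10^3, MCF7 7.5 x 10^3 cells; cells preincubated 24 h. Drug in DMSO added at 0.75 to 1.0 x 10^5 nM for 48 h. TCA fixation, sulforhodamine B staining, absorbance 530-565 nm. At least two experiments in triplicate; runs accepted only when relative SD < 10%.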

M21 = assay: Antiproliferative activity against human M21 cells after 48 hrs by SRB assay; type: functional, cell-based; conditions: M21, 48 h; summary of the method: as §1
MCF7 = assay: Antiproliferative activity against human MCF7 cells after 48 hrs by SRB assay; type: functional, cell-based; conditions: MCF7, 48 h; summary of the method: as §1
[1] = Selectivity ratio of IC50 for human HT-29 cells to IC50 for human MCF7 cells; type: functional
Summary of the method: (§2)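 Ratio is IC50 in reference line over IC50 in sensitive line. […] Cells in DMEM with 5% calf serum at 37 °C. At least two experiments, triplicate cultures; assay accepted when relative SD < 10%.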

[2] = Selectivity ratio of IC50 for human M21 cells to IC50 for human MCF7 cells; type: functional; summary of the method: as §2

| Compound | pIC50 (HT-29) | pIC50 (M21) | pIC50 (MCF7) | Ratio IC50 [1] | Ratio IC50 [2] |
| --- | --- | --- | --- | --- | --- |
| COc1ccc(OS(=O)(=O)c2ccc(N3CCN(C)C3=O)cc2)cc1 | < 4.00 | < 4.00 | 4.02 | >1.1 | >1.1 |
| CN1CCN(c2ccc(S(=O)(=O)Oc3cccc(I)c3)cc2)C1=O | 6.23 | 6.40 | 6.25 | 1.1 | 0.7 |
| CCCN1CCN(c2ccc(S(=O)(=O)Oc3ccccc3CC)cc2)C1=O | < 4.00 | < 4.30 | 5.64 | >43 | >22 |
| CN1CCN(c2ccc(S(=O)(=O)Oc3ccc(Cl)cc3)cc2)C1=O | 4.92 | 4.37 | < 4.00 |  |  |
| CCCCN1CCN(c2ccc(S(=O)(=O)Oc3cccc(OC)c3)cc2)C1=O | 4.89 | 4.52 | 6.31 | 27 | 61 |
| CCN1CCN(c2ccc(S(=O)(=O)Oc3cccc(I)c3)cc2)C1=O | 5.51 | 5.66 | 5.72 | 1.7 | 1.2 |
| CCN1CCN(c2ccc(S(=O)(=O)Oc3ccccc3OC)cc2)C1=O | < 4.00 | < 4.00 | < 4.00 |  |  |
| CCCN1CCN(c2ccc(S(=O)(=O)Oc3ccc(OC)c(OC)c3)cc2)C1=O | 4.85 | 4.55 | 5.17 | 2 | 4.1 |
| CCN1CCN(c2ccc(S(=O)(=O)Oc3cccc(F)c3)cc2)C1=O | < 4.00 | 4.96 | < 4.00 |  |  |
| CCCCN1CCN(c2ccc(S(=O)(=O)Oc3ccccc3OC)cc2)C1=O | < 4.00 | < 4.00 | 5.42 | >26 | >26 |
| CN1CCN(c2ccc(S(=O)(=O)Oc3c(Cl)cc(Cl)cc3Cl)cc2)C1=O | 5.60 | 5.77 | 5.54 | 0.9 | 0.6 |
| CN1CCN(c2ccc(S(=O)(=O)Oc3cccc(Br)c3)cc2)C1=O | 5.89 | 5.89 | 5.82 | 0.8 | 0.9 |
| CCCN1CCN(c2ccc(S(=O)(=O)Oc3cccc([N+](=O)[O-])c3)cc2)C1=O | < 4.00 | 4.42 | 4.72 | >5.3 | 2 |
| CCCN1CCN(c2ccc(S(=O)(=O)Oc3ccccc3OC)cc2)C1=O | < 4.00 | < 4.00 | 4.89 | >7.7 | >7.7 |
| CCCN1CCN(c2ccc(S(=O)(=O)Oc3cc(OC)cc(OC)c3)cc2)C1=O | 4.80 | 4.48 | 6.57 | 59 | 120 |
| CCCCN1CCN(c2ccc(S(=O)(=O)Oc3ccc(OC)cc3)cc2)C1=O | 4.46 | < 4.00 | 5.60 | 14 | >39 |
| CN1CCN(c2ccc(S(=O)(=O)Oc3cccc([N+](=O)[O-])c3)cc2)C1=O | 4.59 | 4.64 | < 4.00 |  |  |
| CCCN1CCN(c2ccc(S(=O)(=O)Oc3ccccc3C)cc2)C1=O | < 4.00 | < 4.00 | < 4.00 |  |  |
| CCN1CCN(c2ccc(S(=O)(=O)Oc3ccc(OC)cc3)cc2)C1=O | 4.22 | 4.59 | < 4.00 |  |  |
| CN1CCN(c2ccc(S(=O)(=O)Oc3ccc(F)cc3)cc2)C1=O | < 4.00 | < 4.00 | < 4.00 |  |  |
| CN1CCN(c2ccc(S(=O)(=O)Oc3cccc(F)c3)cc2)C1=O | < 4.00 | 5.24 | < 4.00 |  |  |
| Cc1ccc(OS(=O)(=O)c2ccc(N3CCN(C)C3=O)cc2)cc1 | < 4.00 | < 4.00 | < 4.00 |  |  |
| CCCN1CCN(c2ccc(S(=O)(=O)Oc3c(Cl)cc(Cl)cc3Cl)cc2)C1=O | 4.25 | 4.25 | < 4.00 |  |  |
